Like-named read-outs stand apart in the source and are kept apart here.
Columns and labels:
streptavidin (SA) [1] = target: T1, streptavidin (SA) (Streptomyces avidinii, UniProt P22629); assay: Competition binding
streptavidin (SA) [2] = target: T1, streptavidin (SA); assay: Isothermal titration calorimetry; type: binding
streptavidin (SA) [3] = target: T1, streptavidin (SA); assay: Direct binding to SA quantified by Trp-FRET
Outline: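 Tryptophan excited at 295 nm, emission read at 460 nm, averaged over three readings. SA-alone and free-probe signals subtracted, then corrected by quenching ratio (Iad = IFRET/Qr). Plotted against SA monomer concentration; one-site specific binding fit, triplicate.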

streptavidin (SA) [4] = target: T1, streptavidin (SA); assay: Binding to SA by quenching or enhancement of PB fluorescence
Outline: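 Streptavidin at varied concentrations (spanning at least 20–80% complexation) incubated 1 h at room temperature with shaking in PBS pH 7.4 with fixed PB-linked probe (5 or 25 nM). Ex 400 nm, em 460 nm. SA-alone background subtracted. Change in fluorescence normalized and plotted against SA monomer concentration; one-site specific binding fit, triplicate. For one probe, the three highest SA concentrations (64–256 nM) were excluded.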

streptavidin (SA) [5] = target: T1, streptavidin (SA); assay: Comparison of Trp-FRET acceptors; conditions: for FF (FRET fold effect): FF = Iad/Ia; for Iad (intensity of FRET acceptor, sensitivity): acceptor 100 nM bound to SA 400 nM, Ex. 295 nm, at Em. λmax, normalized to Id; for Fold less sensitive than PB (12) as Trp-FRET acceptor / E (efficiency of FRET with tryptophan): bound to SA; for E (efficiency of FRET with tryptophan): E = 1 – Ida/Id
Outline: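 Biotin-linked fluorophore acceptors (100 nM) bound to streptavidin (400 nM, as monomer) in PBS pH 7.4. Tryptophan excited at 295 nm; acceptor intensity (Iad) read at its emission λmax and normalized to donor intensity (Id). FRET efficiency E = 1 − Ida/Id; fold effect FF = Iad/Ia.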

[6] = cited from earlier work
[7] = Photophysical properties of probes in PBS; type: physicochemical; conditions: for ε (molar extinction coefficient): PBS (0.5% DMSO), at absorbance λmax; for Fold by which PB-derived probe 12 is brighter than this probe: aqueous PBS (pH 7.4)
Outline: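 ε: Beer's-law plots of absorbance at λmax vs concentration in PBS (0.5% DMSO), 1 cm path; least-squares fit through zero. Spectra: 32 µM for absorbance, 50 nM for emission, excited at λmax. Φ by Williams' method: excitation 396 nm, integrated emission 415–700 nm at 5–160 nM, plotted against absorbance extrapolated from higher concentrations; coumarin 102 standard (Φ = 0.66 in water).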

Ki (streptavidin (SA) [1]) [nM]	Kd (streptavidin (SA) [2]) [nM]	FF (FRET fold effect) (streptavidin (SA) [5])	Iad (intensity of FRET acceptor, sensitivity) (streptavidin (SA) [5])	E (efficiency of FRET with tryptophan) (streptavidin (SA) [5])	ε (molar extinction coefficient) [7]	SMILES	other results
1350 ± 180	1550 ± 270					C[C@@H]1NC(=S)N[C@@H]1CCCCCC(=O)O [compound 20, 6-((4R,5S)-5-Methyl-2-thioxoimidazolidin-4-yl)hexanoic Acid]	
	125 ± 45					C[C@@H]1NC(=S)N[C@@H]1CCCCCC(=O)NCCNC(=O)c1cc2cc(F)c(O)c(F)c2oc1=O [compound 18, 6,8-Difluoro-7-hydroxy-N-(2-(6-((4R,5S)-5-methyl-2-thioxoimidazolidin-4-yl)hexanamido)ethyl)-2-oxo-2H-chromene-3-carboxamide]	Kd (streptavidin (SA) [3]): 145 ± 19 nM; Change of fluorescence of PB-linked ligand on binding to SA (streptavidin (SA) [4]): enhanced
188 ± 25						C[C@@H]1NC(=S)NC1CCCCCC(=O)OCc1ccccc1 (stereo partly drawn) [compound 22, Benzyl 6-((5S)-5-methyl-2-thioxoimidazolidin-4-yl)hexanoate]	
		4.8	2.2	0.21	7800 M^–^1cm^–^1	O=C(CCCC[C@@H]1SC[C@@H]2NC(=O)N[C@@H]21)NCCNC(=O)Cc1cc(=O)oc2cc(O)ccc12 [compound 14, N-(2-(2-(7-Hydroxy-2-oxo-2H-chromen-4-yl)acetamido)ethyl)-5-((3aS,4S,6aR)-2-oxohexahydro-1H-thieno[3,4-d]imidazol-4-yl)pentanamide]	Fold less sensitive than PB (12) as Trp-FRET acceptor (streptavidin (SA) [5]; compared with 12): 1.5 fold; Reduction of FRET fold effect (FF), factor (streptavidin (SA) [5]; compared with 12, due to increased excitation at 295 nm): 4; Φf (quantum yield) [6]: 0.47[6]; Fold by which PB-derived probe 12 is brighter than this probe [7]: ~3 fold
	12 ± 4					O=C(CCCC[C@@H]1SC[C@@H]2NC(=S)N[C@@H]21)NCCNC(=O)c1cc2cc(F)c(O)c(F)c2oc1=O [compound 17, 6,8-Difluoro-7-hydroxy-2-oxo-N-(2-(5-((3aS,4S,6aR)-2-thioxohexahydro-1H-thieno[3,4-d]imidazol-4-yl)pentanamido)ethyl)-2H-chromene-3-carboxamide]	Kd (streptavidin (SA) [3]): 11 ± 2 nM; Change of fluorescence of PB-linked ligand on binding to SA (streptavidin (SA) [4]): partially quenched
		19.2	3.3	0.40	24 200 M^–^1cm^–^1	O=C(CCCC[C@@H]1SC[C@@H]2NC(=O)N[C@@H]21)NCCNC(=O)c1cc2cc(F)c(O)c(F)c2oc1=O [compound 12, 6,8-Difluoro-7-hydroxy-2-oxo-N-(2-(5-((3aS,4S,6aR)-2-oxohexahydro-1H-thieno[3,4-d]imidazol-4-yl)pentanamido)ethyl)-2H-chromene-3-carboxamide]	Φf (quantum yield) ([7]; PBS, relative to coumarin 102): 0.74
693 ± 91						COC(=O)CCCCC[C@H]1NC(=S)N[C@H]1C [compound 21, Methyl 6-((4R,5S)-5-methyl-2-thioxoimidazolidin-4-yl)hexanoate]	
		8.0	0.6	0.35	11 600 M^–^1cm^–^1	CN(C)c1ccc2c(CC(=O)NCCNC(=O)CCCC[C@@H]3SC[C@@H]4NC(=O)N[C@@H]43)cc(=O)oc2c1 [compound 15, N-(2-(2-(7-(Dimethylamino)-2-oxo-2H-chromen-4-yl)acetamido)ethyl)-5-((3aS,4S,6aR)-2-oxohexahydro-1H-thieno[3,4-d]imidazol-4-yl)pentanamide]	Fold less sensitive than PB (12) as Trp-FRET acceptor (streptavidin (SA) [5]; compared with 12): 6 fold; Φf (quantum yield) [6]: 0.06[6]; Fold by which PB-derived probe 12 is brighter than this probe [7]: ~17 fold
						O=C(O)CCCC[C@@H]1SC[C@@H]2NC(=O)N[C@@H]21 [biotin, reference compound]	Effect of competitor on FRET from 12 bound to SA (streptavidin (SA) [5]; biotin 10 μM, 12 100 nM, SA monomer 400 nM): blocked FRET
						O=C(O)c1cc2cc(F)c(O)c(F)c2oc1=O [PB, 6,8-Difluoro-7-hydroxy-2-oxo-2H-chromene-3-carboxylic Acid, reference compound]	ε (molar extinction coefficient) [6]: 29 500 M^–1 cm^–1
